Source: ChEMBL document CHEMBL1138404, “Bisindole alkaloids of the topsentin and hamacanthin classes from a marine sponge Spongosorites sp” (J Nat Prod, 2007)
≈ marks a conversion by molar mass, not a printed value.

How the values were obtained:
Escherichia coli [1] = test: Antibacterial activity against […] Escherichia coli DC0; type: functional
In short: (§1)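 Agar dilution MIC: Mueller Hinton agar plates containing 17 serial dilutions of sample (final 25 to 0.002 μg/mL), meropenem and imipenem as standards. Strains grown 18 h at 37 °C in Fleisch extract broth (10% horse serum for some strains), spotted onto plates by automatic inoculator; MIC read after 18 h incubation.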

Salmonella typhimurium = test: Antibacterial activity against […] Salmonella Typhimurium; type: functional, Salmonella enterica subsp. enterica serovar Typhimurium; conditions: Salmonella enterica; in short: as §1
Escherichia coli [2] = test: Antibacterial activity against […] Escherichia coli DC2; type: functional; in short: as §1
[3] = Cytotoxicity against human SK-OV-3 cell line; type: cell-based; conditions: SK-OV-3 cells, read-out: ED50 (the source's name)
Enterococcus faecium = test: Antibacterial activity against […] Streptococcus faecium MD8b; type: functional; in short: as §1
Pseudomonas aeruginosa [4] = test: Antibacterial activity against […] Pseudomonas aeruginosa 1771; type: functional; in short: as §1
[5] = Cytotoxicity against human XF498 cell line; type: cell-based; conditions: XF498 cells, read-out: ED50 (the source's name)
Streptococcus pyogenes [6] = test: Antibacterial activity against methicillin-resistant Streptococcus pyogenes 308A; type: functional; in short: as §1
[7] = Cytotoxicity against human SK-MEL-2 cell line; type: cell-based; conditions: SK-MEL-2 cells, read-out: ED50 (the source's name)
Enterobacter cloacae [8] = test: Antibacterial activity against […] Enterobacter cloacae P99; type: functional; in short: as §1
Pseudomonas aeruginosa [9] = test: Antibacterial activity against […] Pseudomonas aeruginosa 9027; type: functional; in short: as §1
Pseudomonas aeruginosa [10] = test: Antibacterial activity against […] Pseudomonas aeruginosa 1592E; type: functional; in short: as §1
Escherichia coli [11] = test: Antibacterial activity against […] Escherichia coli 078; type: functional; in short: as §1
Klebsiella aerogenes = test: Antibacterial activity against […] Klebsiella aerogenes 1522E; type: functional; in short: as §1
Escherichia coli [12] = test: Antibacterial activity against […] Escherichia coli 1507E; type: functional; in short: as §1
Escherichia coli [13] = test: Antibacterial activity against […] Escherichia coli TEM; type: functional; in short: as §1
Staphylococcus aureus [14] = test: Antibacterial activity against methicillin-resistant Staphylococcus aureus SG511; type: functional; in short: as §1
Enterobacter cloacae [15] = test: Antibacterial activity against […] Enterobacter cloacae 1321E; type: functional; in short: as §1
Streptococcus pyogenes [16] = test: Antibacterial activity against methicillin-resistant Streptococcus pyogenes 77A; type: functional; in short: as §1
[17] = Cytotoxicity against human A549 cell line; type: cell-based; conditions: A549 cells, read-out: ED50 (the source's name)
Pseudomonas aeruginosa [18] = test: Antibacterial activity against […] Pseudomonas aeruginosa 1771M; type: functional; in short: as §1
Staphylococcus aureus [19] = test: Antibacterial activity against methicillin-resistant Staphylococcus aureus 503; type: functional; in short: as §1
Klebsiella oxytoca = test: Antibacterial activity against […] Klebsiella oxytoca 1082E; type: functional; in short: as §1
[20] = Cytotoxicity against human HCT15 cell line; type: cell-based; conditions: HCT-15 cells, read-out: ED50 (the source's name)
Staphylococcus aureus [21] = test: Antibacterial activity against methicillin-resistant Staphylococcus aureus 285; type: functional; in short: as §1

Row | SMILES | MIC (Escherichia coli [1]) | MIC (Salmonella typhimurium) | MIC (Escherichia coli [2]) | CC50 [3] | MIC (Enterococcus faecium) | MIC (Pseudomonas aeruginosa [4]) | CC50 [5] | MIC (Streptococcus pyogenes [6]) | CC50 [7] | MIC (Enterobacter cloacae [8]) | MIC (Pseudomonas aeruginosa [9]) | MIC (Pseudomonas aeruginosa [10]) | MIC (Escherichia coli [11]) | MIC (Klebsiella aerogenes) | MIC (Escherichia coli [12]) | MIC (Escherichia coli [13]) | MIC (Staphylococcus aureus [14]) | MIC (Enterobacter cloacae [15]) | CC50 [17] | CC50 [20] | also measured
1 | O=C1N[C@@H](c2c[nH]c3ccccc23)CN=C1c1c[nH]c2ccccc12 | > 25 µg/mL | > 25 µg/mL | > 25 µg/mL | 11.5 µg/mL (≈ 35 µM) | > 25 µg/mL | 25 µg/mL (≈ 76.1 µM) | 17.1 µg/mL (≈ 52.1 µM) | 25 µg/mL (≈ 76.1 µM) | 5 µg/mL (≈ 15.2 µM) | > 25 µg/mL | > 25 µg/mL | 25 µg/mL (≈ 76.1 µM) | > 25 µg/mL | > 25 µg/mL | > 25 µg/mL | > 25 µg/mL | > 25 µg/mL | > 25 µg/mL | 8.3 µg/mL (≈ 25.3 µM) | 4.1 µg/mL (≈ 12.5 µM) | MIC (Streptococcus pyogenes [16]): 25 µg/mL (≈ 76.1 µM); MIC (Pseudomonas aeruginosa [18]): > 25 µg/mL; MIC (Staphylococcus aureus [19]): > 25 µg/mL; MIC (Klebsiella oxytoca): > 25 µg/mL; MIC (Staphylococcus aureus [21]): > 25 µg/mL
2 | O=C1NC[C@@H](c2c[nH]c3ccccc23)N=C1c1c[nH]c2ccccc12 | > 25 µg/mL | > 25 µg/mL | > 25 µg/mL | 12.6 µg/mL (≈ 38.4 µM) | > 25 µg/mL | 25 µg/mL (≈ 76.1 µM) | 24.1 µg/mL (≈ 73.4 µM) | > 25 µg/mL | 13.7 µg/mL (≈ 41.7 µM) | > 25 µg/mL | > 25 µg/mL | 25 µg/mL (≈ 76.1 µM) | > 25 µg/mL | > 25 µg/mL | > 25 µg/mL | > 25 µg/mL | > 25 µg/mL | > 25 µg/mL | 11.7 µg/mL (≈ 35.6 µM) | 4.79 µg/mL (≈ 14.6 µM) | MIC (Streptococcus pyogenes [16]): > 25 µg/mL; MIC (Pseudomonas aeruginosa [18]): > 25 µg/mL; MIC (Staphylococcus aureus [19]): > 25 µg/mL; MIC (Klebsiella oxytoca): > 25 µg/mL; MIC (Staphylococcus aureus [21]): > 25 µg/mL
3 | O=C1NC[C@@H](c2c[nH]c3ccccc23)N[C@H]1c1c[nH]c2cc(Br)ccc12 | > 25 µg/mL | > 25 µg/mL | > 25 µg/mL | 5.67 µg/mL (≈ 13.9 µM) | > 25 µg/mL | > 25 µg/mL | 9.74 µg/mL (≈ 23.8 µM) | 25 µg/mL (≈ 61.1 µM) | > 10 µg/mL | > 25 µg/mL | > 25 µg/mL | > 25 µg/mL | > 25 µg/mL | > 25 µg/mL | > 25 µg/mL | > 25 µg/mL | > 25 µg/mL | > 25 µg/mL | 9.67 µg/mL (≈ 23.6 µM) | > 10 µg/mL | MIC (Streptococcus pyogenes [16]): > 25 µg/mL; MIC (Pseudomonas aeruginosa [18]): > 25 µg/mL; MIC (Staphylococcus aureus [19]): > 25 µg/mL; MIC (Klebsiella oxytoca): > 25 µg/mL; MIC (Staphylococcus aureus [21]): > 25 µg/mL
4 | O=C1N[C@H](c2c[nH]c3ccccc23)CN[C@H]1c1c[nH]c2cc(Br)ccc12 |  |  |  | 4.92 µg/mL (≈ 12 µM) |  |  | > 10 µg/mL |  | > 10 µg/mL |  |  |  |  |  |  |  |  |  | > 10 µg/mL | > 10 µg/mL | 
5 | O=C1NC[C@@H](c2c[nH]c3cc(Br)ccc23)N[C@H]1c1c[nH]c2ccccc12 | > 25 µg/mL | > 25 µg/mL | > 25 µg/mL | 6 µg/mL (≈ 14.7 µM) | > 25 µg/mL | 25 µg/mL (≈ 61.1 µM) | 6.8 µg/mL (≈ 16.6 µM) | 25 µg/mL (≈ 61.1 µM) | 7.1 µg/mL (≈ 17.3 µM) | > 25 µg/mL | > 25 µg/mL | 25 µg/mL (≈ 61.1 µM) | > 25 µg/mL | > 25 µg/mL | > 25 µg/mL | > 25 µg/mL | > 25 µg/mL | > 25 µg/mL | 4.2 µg/mL (≈ 10.3 µM) | 6.3 µg/mL (≈ 15.4 µM) | MIC (Streptococcus pyogenes [16]): > 25 µg/mL; MIC (Pseudomonas aeruginosa [18]): > 25 µg/mL; MIC (Staphylococcus aureus [19]): > 25 µg/mL; MIC (Klebsiella oxytoca): > 25 µg/mL; MIC (Staphylococcus aureus [21]): > 25 µg/mL
6 | O=C1NC[C@@H](c2c[nH]c3ccccc23)N[C@H]1c1c[nH]c2ccccc12 |  |  |  | 9.64 µg/mL (≈ 29.2 µM) |  |  | > 10 µg/mL |  | > 10 µg/mL |  |  |  |  |  |  |  |  |  | > 10 µg/mL | > 10 µg/mL | 
7 | O=C1N[C@H](c2c[nH]c3cc(Br)ccc23)CN[C@H]1c1c[nH]c2ccccc12 | > 25 µg/mL | > 25 µg/mL | > 25 µg/mL | 12.1 µg/mL (≈ 29.6 µM) | > 25 µg/mL | 25 µg/mL (≈ 61.1 µM) | 19.1 µg/mL (≈ 46.7 µM) | > 25 µg/mL | 13.1 µg/mL (≈ 32 µM) | > 25 µg/mL | > 25 µg/mL | 25 µg/mL (≈ 61.1 µM) | > 25 µg/mL | > 25 µg/mL | > 25 µg/mL | > 25 µg/mL | > 25 µg/mL | > 25 µg/mL | 7.5 µg/mL (≈ 18.3 µM) | 6.3 µg/mL (≈ 15.4 µM) | MIC (Streptococcus pyogenes [16]): > 25 µg/mL; MIC (Pseudomonas aeruginosa [18]): > 25 µg/mL; MIC (Staphylococcus aureus [19]): > 25 µg/mL; MIC (Klebsiella oxytoca): > 25 µg/mL; MIC (Staphylococcus aureus [21]): > 25 µg/mL
